# ChEMBL document CHEMBL1158394, “Diversity-oriented synthesis of furo[3,2-f]chromanes with antimycobacterial activity” (Eur J Med Chem, 2009)
# Activity calls are given as the source filed them. The calls are words filed in the database; no cut-off is given here.
# Tested on: Mycobacterium tuberculosis
# Assay: Antimycobacterial activity against Mycobacterium tuberculosis H37Rv after 6 days by microdilution resazurin assay
# Format: functional
# Conditions: 144 h
# Method in brief: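 The M. tuberculosis H37Rv inoculum is grown in Dubos medium with 10% ADC enrichment. DMSO drug stocks (50 mg/mL) are serially diluted twofold in 96-well plates, with DMSO and isoniazid controls. Plates are sealed and held at 37 °C for 6 days, then 0.01% resazurin is added for another 24 h. MIC95 is taken at >95% growth inhibition, in µg/mL. Duplicate runs in two independent experiments.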
row,SMILES,MIC95 [µg/mL]
1,Cc1c2c(c3cc(-c4ccc(-c5nn[nH]n5)nc4)oc3c1C)CCC(C)(C)O2,10
2,Cc1c2c(c3cc(CCC(=O)N4CCOCC4)oc3c1C)CCC(C)(C)O2,10
3,Cc1c2c(c3cc(-c4cnccn4)oc3c1C)CCC(C)(C)O2,10
4,CC1(C)CCc2c(ccc3oc4ccccc4c23)O1,10
5,CC1(C)C=Cc2c(ccc3oc(-c4ccncc4)cc23)O1,2.5
6,Cc1c2c(c3cc(-c4cccnc4)oc3c1C)C(=O)CC(C)(C)O2,> 10
7,Cc1c2c(c3cc(-c4cccnc4)oc3c1C)CCC(C)(C)O2,5
8,Cc1c(C)c2c(c(C)c1O)CCC(C)(C)O2 [APC-100],10
9,Cc1c2c(c3cc(-c4ccc(NCCCN(C)C)nc4)oc3c1C)CCC(C)(C)O2,3
10,Cc1c2c(c3cc(CCC(=O)N4CCCC4)oc3c1C)CCC(C)(C)O2,10
11,Cc1c2c(c3cc(Cc4ccc(Cl)cc4)oc3c1C)CCC(C)(C)O2,25
12,Cc1c2c(c3cc(C4CCCO4)oc3c1C)CCC(C)(C)O2 (stereo unspecified),> 10
13,Cc1c2c(c3cc(CCC(=O)N4CCN(C)CC4)oc3c1C)CCC(C)(C)O2,> 10
14,Cc1c2c(c3cc(Cc4cccs4)oc3c1C)CCC(C)(C)O2,12.5
15,Cc1c2c(c3cc(-c4ccccn4)oc3c1C)CCC(C)(C)O2,100
16,Cc1c2c(c3cc(Cc4cccnc4)oc3c1C)CCC(C)(C)O2,3

row,SMILES,MIC95 [µg/mL]
1,CC1(C)CCc2c(ccc3oc(-c4cccnc4)c(CCCO)c23)O1,5
2,Cc1c2c(c3cc(-c4ccncc4)oc3c1C)CCC(C)(C)O2,2.5
3,CC1(C)CCc2c(ccc3oc(-c4ccncc4)c(CCCO)c23)O1,5
4,CC(=O)OCc1cc2c3c(c(C)c(C)c2o1)OC(C)(C)CC3,10
5,CC1(C)C=Cc2c(ccc3c2C2CCCOC2O3)O1 (stereo unspecified),250
6,Cc1c2c(c3cc(-c4cccs4)oc3c1C)CCC(C)(C)O2,6.2
7,Cc1c2c(c3cc(-c4ccc(C#N)nc4)oc3c1C)CCC(C)(C)O2,> 10
8,Cc1c(C)c2c(c(C)c1O)CC[C@@](C)(CCC[C@H](C)CCC[C@H](C)CCCC(C)C)O2 [ALPHA-TOCOPHEROL],10
9,Cc1c2c(c3cc(/C=C/c4cccnc4)oc3c1C)CCC(C)(C)O2,5
10,Cc1c(-c2ccncc2)oc2ccc3c(c12)C=CC(C)(C)O3,5
11,Cc1c2c(c3cc(-c4ccc(Cl)nc4)oc3c1C)CCC(C)(C)O2,> 10
12,Cc1c2c(c3cc(CCc4cccnc4)oc3c1C)CCC(C)(C)O2,5
13,NNC(=O)c1ccncc1 [ISONIAZID],0.25
14,COC(=N)c1ccc(-c2cc3c4c(c(C)c(C)c3o2)OC(C)(C)CC4)cn1,0.6
15,Cc1c2c(c3cc(CC#N)oc3c1C)CCC(C)(C)O2,> 10
16,Cc1c2c(c3cc(-c4ccc[n+]([O-])c4)oc3c1C)CCC(C)(C)O2,5

# Tested on: Escherichia coli
# Assay: Genotoxicity in Escherichia coli PQ37 assessed as DNA damage-induced beta-galactosidase release by SOS-chromotest
# Format: toxicity, organism-based
# Conditions: not given
# Method in brief: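 E. coli PQ37 carrying lacZ under control of the SOS gene sfiA; DNA damage induces β-galactosidase, detected by chromogenic reaction with X-gal; duplicate in two independent experiments.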
row,SMILES,Activity
1,Cc1c2c(c3cc(-c4ccc(NCCCN(C)C)nc4)oc3c1C)CCC(C)(C)O2,Toxic

# Tested on: Candida tropicalis
# Assay: Antifungal activity against Candida tropicalis ATCC 66029 after 24 hrs by disk diffusion method
# Format: functional, organism-based
# Conditions: not given
# Method in brief: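 Kirby–Bauer disk diffusion: C. tropicalis suspension spread on solid Sabouraud plates; 6 mm paper discs impregnated with serial dilutions in DMSO placed on plates; inhibition zone diameter measured after 24 h at 30 °C; itraconazole positive control; duplicate in two independent experiments.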
row,SMILES,diameter of the inhibition zone (DIZ)
1,Cc1c2c(c3cc(-c4ccc(NCCCN(C)C)nc4)oc3c1C)CCC(C)(C)O2,Active

# Tested on: Escherichia coli
# Assay: Antibacterial activity against Escherichia coli CIP188631 after 24 hrs by twofold serial dilution method
# Format: functional, organism-based
# Conditions: not given
# Method in brief: (§1)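 LB precultures grown 24 h, diluted 1/1000 and seeded; twofold serial drug dilutions in LB; 37 °C for 24 h; growth read as optical density at 595 nm; 90% inhibitory concentration obtained by curve fitting; tetracycline positive control; duplicate in two independent experiments.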
row,SMILES,Activity
1,Cc1c2c(c3cc(-c4ccc(-c5nn[nH]n5)nc4)oc3c1C)CCC(C)(C)O2,inactive
2,CC(=O)OCCCc1c(-c2ccncc2)oc2ccc3c(c12)CCC(C)(C)O3,inactive
3,Cc1c2c(c3cc(CCC(=O)N4CCOCC4)oc3c1C)CCC(C)(C)O2,inactive
4,Cc1c2c(c3cc(-c4cnccn4)oc3c1C)CCC(C)(C)O2,inactive
5,CC1(C)CCc2c(ccc3oc4ccccc4c23)O1,inactive
6,CC1(C)C=Cc2c(ccc3oc(-c4ccncc4)cc23)O1,inactive
7,Cc1c2c(c3cc(-c4cccnc4)oc3c1C)C(=O)CC(C)(C)O2,inactive
8,Cc1c2c(c3cc(-c4cccnc4)oc3c1C)CCC(C)(C)O2,inactive
9,Cc1c(C)c2c(c(C)c1O)CCC(C)(C)O2 [APC-100],inactive
10,Cc1c2c(c3cc(-c4ccc(NCCCN(C)C)nc4)oc3c1C)CCC(C)(C)O2,inactive
11,Cc1c2c(c3cc(CCC(=O)N4CCCC4)oc3c1C)CCC(C)(C)O2,inactive
12,Cc1c2c(c3cc(Cc4ccc(Cl)cc4)oc3c1C)CCC(C)(C)O2,inactive
13,CC(=O)OCCCc1c(Br)oc2ccc3c(c12)CCC(C)(C)O3,inactive
14,Cc1c2c(c3cc(C4CCCO4)oc3c1C)CCC(C)(C)O2 (stereo unspecified),inactive
15,Cc1c2c(c3cc(CCC(=O)N4CCN(C)CC4)oc3c1C)CCC(C)(C)O2,inactive
16,Cc1c2c(c3cc(Cc4cccs4)oc3c1C)CCC(C)(C)O2,inactive
17,Cc1c2c(c3cc(-c4ccccn4)oc3c1C)CCC(C)(C)O2,inactive
18,Cc1c2c(c3cc(Cc4cccnc4)oc3c1C)CCC(C)(C)O2,inactive

row,SMILES,Activity
1,CC1(C)CCc2c(ccc3oc(-c4cccnc4)c(CCCO)c23)O1,inactive
2,Cc1c2c(c3cc(-c4ccncc4)oc3c1C)CCC(C)(C)O2,inactive
3,CC1(C)CCc2c(ccc3oc(-c4ccncc4)c(CCCO)c23)O1,inactive
4,CC(=O)OCc1cc2c3c(c(C)c(C)c2o1)OC(C)(C)CC3,inactive
5,CC1(C)C=Cc2c(ccc3c2C2CCCOC2O3)O1 (stereo unspecified),inactive
6,Cc1c2c(c3cc(-c4cccs4)oc3c1C)CCC(C)(C)O2,inactive
7,Cc1c2c(c3cc(-c4ccc(C#N)nc4)oc3c1C)CCC(C)(C)O2,inactive
8,Cc1c(C)c2c(c(C)c1O)CC[C@@](C)(CCC[C@H](C)CCC[C@H](C)CCCC(C)C)O2 [ALPHA-TOCOPHEROL],inactive
9,Cc1c2c(c3cc(/C=C/c4cccnc4)oc3c1C)CCC(C)(C)O2,inactive
10,Cc1c(-c2ccncc2)oc2ccc3c(c12)C=CC(C)(C)O3,inactive
11,Cc1c2c(c3cc(-c4ccc(Cl)nc4)oc3c1C)CCC(C)(C)O2,inactive
12,Cc1c2c(c3cc(CCc4cccnc4)oc3c1C)CCC(C)(C)O2,inactive
13,NNC(=O)c1ccncc1 [ISONIAZID],inactive
14,COC(=N)c1ccc(-c2cc3c4c(c(C)c(C)c3o2)OC(C)(C)CC4)cn1,inactive
15,Cc1c2c(c3cc(CC#N)oc3c1C)CCC(C)(C)O2,inactive
16,Cc1c2c(c3cc(-c4ccc[n+]([O-])c4)oc3c1C)CCC(C)(C)O2,inactive
17,CC(=O)OCCCc1c(-c2cccnc2)oc2ccc3c(c12)CCC(C)(C)O3,inactive

# Tested on: Staphylococcus aureus
# Assay: Antibacterial activity against Staphylococcus aureus ATCC 6538 after 24 hrs by twofold serial dilution method
# Format: functional
# Conditions: ATCC 6538, 24 h
# Method in brief: as §1
row,SMILES,MIC90 [µg/mL]
1,CC(=O)OCCCc1c(-c2ccncc2)oc2ccc3c(c12)CCC(C)(C)O3,5
2,CC1(C)C=Cc2c(ccc3oc(-c4ccncc4)cc23)O1,5
3,Cc1c2c(c3cc(-c4ccc(NCCCN(C)C)nc4)oc3c1C)CCC(C)(C)O2,5
4,Cc1c2c(c3cc(Cc4cccnc4)oc3c1C)CCC(C)(C)O2,5
5,Cc1c(-c2ccncc2)oc2ccc3c(c12)C=CC(C)(C)O3,5
6,Cc1c2c(c3cc(CCc4cccnc4)oc3c1C)CCC(C)(C)O2,5
7,COC(=N)c1ccc(-c2cc3c4c(c(C)c(C)c3o2)OC(C)(C)CC4)cn1,5
8,Cc1c2c(c3cc(-c4ccc[n+]([O-])c4)oc3c1C)CCC(C)(C)O2,5

# Tested on: Mycolicibacterium smegmatis
# Assay: Antimycobacterial activity against Mycobacterium smegmatis str. MC2 155 up to 100 ug/mL
# Format: functional, organism-based
# Conditions: not given
row,SMILES,Activity
1,Cc1c2c(c3cc(Cc4cccs4)oc3c1C)CCC(C)(C)O2,inactive
2,Cc1c2c(c3cc(-c4cccs4)oc3c1C)CCC(C)(C)O2,inactive

# Tested on: Vero
# Assay: Cytotoxicity against african green monkey Vero cells after 48 hrs by MTT assay
# Format: cell-based
# Conditions: Chlorocebus sabaeus
# Method in brief: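 Vero cells seeded at 10⁵ cells/mL and preincubated 24 h at 37 °C, 5% CO₂; compounds added at various concentrations in 1% DMSO for 48 h; MTT (5 mg/mL solution) then added for 4 h at 37 °C; absorbance at 595 nm; 50% inhibitory concentration by curve fitting; duplicate in two independent experiments.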
row,SMILES,IC50 [µg/mL]
1,CC(=O)OCCCc1c(-c2ccncc2)oc2ccc3c(c12)CCC(C)(C)O3,14.9
2,CC1(C)CCc2c(ccc3oc4ccccc4c23)O1,100
3,CC1(C)C=Cc2c(ccc3oc(-c4ccncc4)cc23)O1,8.7
4,Cc1c2c(c3cc(-c4ccc(NCCCN(C)C)nc4)oc3c1C)CCC(C)(C)O2,1.6
5,Cc1c2c(c3cc(Cc4ccc(Cl)cc4)oc3c1C)CCC(C)(C)O2,> 100
6,Cc1c2c(c3cc(Cc4cccnc4)oc3c1C)CCC(C)(C)O2,6.4
7,CC1(C)CCc2c(ccc3oc(-c4cccnc4)c(CCCO)c23)O1,> 25
8,Cc1c2c(c3cc(-c4ccncc4)oc3c1C)CCC(C)(C)O2,5.1
9,CC1(C)CCc2c(ccc3oc(-c4ccncc4)c(CCCO)c23)O1,> 25
10,Cc1c2c(c3cc(-c4cccs4)oc3c1C)CCC(C)(C)O2,> 100
11,Cc1c2c(c3cc(/C=C/c4cccnc4)oc3c1C)CCC(C)(C)O2,> 100
12,Cc1c(-c2ccncc2)oc2ccc3c(c12)C=CC(C)(C)O3,12.8
13,Cc1c2c(c3cc(CCc4cccnc4)oc3c1C)CCC(C)(C)O2,7.3
14,NNC(=O)c1ccncc1 [ISONIAZID],> 500
15,COC(=N)c1ccc(-c2cc3c4c(c(C)c(C)c3o2)OC(C)(C)CC4)cn1,3.6
16,Cc1c2c(c3cc(-c4ccc[n+]([O-])c4)oc3c1C)CCC(C)(C)O2,5.6
17,CC(=O)OCCCc1c(-c2cccnc2)oc2ccc3c(c12)CCC(C)(C)O3,17.5
